Tests used:
PBMC [1] = assay: Drug metabolism in rhesus monkey PBMC assessed as ((2R,3S,4R,5R)-5-(4-aminopyrrolo[1,2-f][1,2,4]triazin-7-yl)-5-cyano-3,4-dihydroxytetrahydrofuran-2-yl)methyl tetrahydrogen triphosphate levels at 10 mg/kg, iv administered as single bolus dose up to 2 hrs; assay type: ADME, organism-based, Macaca mulatta; conditions: in vivo
Procedure, shortened: (§1)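 Rhesus monkeys received a single 10 mg/kg iv slow bolus. The active triphosphate metabolite was measured inside PBMCs over time to build a concentration–time profile. Values are mean ± SD, n = 3 per time point.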

Ebolavirus [2] = assay: Antiviral activity against Ebolavirus infected in rhesus monkey assessed as survival rate at 3 mg/kg, iv qd administered continuously starting from day 3 post infection for 12 days measured on day 28 (reference value: 33%); assay type: functional; conditions: Orthoebolavirus, in Macaca mulatta
Ebolavirus [3] = assay: Antiviral activity against Ebolavirus Kikwit infected in human HeLa cells assessed as reduction in viral glycoprotein levels preincubated with cells for 2 hrs followed by viral infection measured after 48 hrs by immunostaining based assay; assay type: functional, cell-based
[4] = Lipophilicity, log D of the compound after 30 mins by HPLC/UV method; assay type: physicochemical
[5] = Drug uptake in cynomolgus monkey epididymis at 10 mg/kg, iv at 4 hrs post dose; assay type: ADME, organism-based, Macaca fascicularis; conditions: in vivo
Ebolavirus [6] = assay: Antiviral activity against Ebolavirus Kikwit infected in human macrophages preincubated with cells for 2 hrs followed by viral infection measured after 48 hrs; assay type: functional
Plasma [7] = assay: Drug uptake in cynomolgus monkey plasma at 10 mg/kg, iv at 4 hrs post dose; assay type: ADME, organism-based, Macaca fascicularis; conditions: in vivo
Ebolavirus [8] = assay: Antiviral activity against GFP-fused Ebolavirus infected in TERT-immortalized HMVEC assessed as reduction in viral replication preincubated with cells followed by viral infection measured after 3 to 4 days by fluorescence assay; assay type: functional
MT4 = assay: (§2) Cytotoxicity against human MT4 cells assessed as reduction in cell viability after 4 to 5 days by Cell-Titer Glo assay; assay type: cell-based; conditions: mt4
PBMC [9] = assay: Time at which plasma concentration greater than in vitro EBOV antiviral IC50 in rhesus monkey PBMC assessed as ((2R,3S,4R,5R)-5-(4-aminopyrrolo[1,2-f][1,2,4]triazin-7-yl)-5-cyano-3,4-dihydroxytetrahydrofuran-2-yl)methyl tetrahydrogen triphosphate levels at 10 mg/kg, iv administered as single bolus; assay type: ADME, organism-based, Macaca mulatta; conditions: in vivo; procedure, shortened: as §1
Ebolavirus [10] = assay: Antiviral activity against Ebolavirus infected in rhesus monkey assessed as viral RNA copies at 10 mg/kg, iv administered daily administered daily starting from day 3 post infection measured on day 5 and 7 (reference value: 10^9 copies/ml); assay type: functional
Plasma [11] = assay: Prodrug conversion in rhesus monkey plasma assessed as (2R,3R,4S,5R)-2-(4-aminopyrrolo[1,2-f][1,2,4]triazin-7-yl)-3,4-dihydroxy-5-(hydroxymethyl)tetrahydrofuran-2-carbonitrile formation at 10 mg/kg, iv administered as single bolus dose; assay type: ADME, organism-based, Macaca mulatta; conditions: in vivo
Procedure, shortened: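 Rhesus monkeys received a single 10 mg/kg iv slow bolus. Plasma was sampled over time, and the prodrug and the parent nucleoside formed from it were both quantified to give a concentration–time profile. Values are mean ± SD, n = 3 per time point.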

Human orthopneumovirus = assay: Antiviral activity against Respiratory syncytial virus A2 infected in human Hep2 cells assessed as reduction of virus-induced cytopathic effect after 4 days by Cell-Titer Glo assay; assay type: functional, cell-based
[12] = Drug uptake in cynomolgus monkey testes at 10 mg/kg, iv at 4 hrs post dose; assay type: ADME, organism-based, Macaca fascicularis, Testis; conditions: in vivo
HEp-2 = assay: (§3) Cytotoxicity against human Hep2 cells assessed as reduction in cell viability after 4 to 5 days by Cell-Titer Glo assay; assay type: cell-based; conditions: hep-2
Brain [13] = assay: Drug uptake in cynomolgus monkey brain at 10 mg/kg, iv at 168 hrs post dose; assay type: ADME, organism-based, Macaca fascicularis; conditions: in vivo
Homo sapiens [14] = assay: Toxicity in phase-1 acute meningoencephalytis patient at 150 mg, iv qd administered daily for 2 days followed by 225 mg for 14 days; assay type: organism-based; conditions: in vivo
Ebolavirus [15] = assay: Antiviral activity against Ebolavirus infected in rhesus monkey assessed as survival rate at 10 mg/kg, iv administered daily starting from day 3 post infection for 12 days relative to control; assay type: functional; conditions: Orthoebolavirus, in Macaca mulatta
Hepatitis C virus = assay: Antiviral activity against Hepatitis C virus genotype 1b infected in human HuH7 cells preincubated with cells for 3 days followed by viral infection by luciferase assay; assay type: functional, cell-based, Hepacivirus hominis
Brain [16] = assay: Drug uptake in cynomolgus monkey brain at 10 mg/kg, iv at 4 hrs post dose; assay type: ADME, organism-based, Macaca fascicularis; conditions: in vivo
[17] = Drug metabolism in cynomolgus monkey testes at 10 mg/kg, iv after 168 hrs post dose; assay type: ADME, organism-based, Macaca fascicularis, Testis; conditions: in vivo
Plasma [18] = assay: Half life in human plasma at 2 uM by LC/MS/MS analysis; assay type: ADME, cell-free; conditions: 2 µM
Homo sapiens [19] = assay: Toxicity in iv dosed phase-1 acute meningoencephalytis patient administered as single dose; assay type: organism-based; conditions: in vivo
[20] = molecular target: T1, DNA-directed RNA polymerase, mitochondrial (Homo sapiens, UniProt O00411); assay: Inhibition of human mitochondrial RNA polymerase after 30 mins in presence of [33P]GTP
[21] = molecular target: T2, DNA polymerase alpha catalytic subunit (Homo sapiens, UniProt P09884); assay: Inhibition of recombinant human DNA polymerase alpha preincubated with enzyme followed by addition of dATP/dGTP/TTP as substrate in presence of […] by phosphorimaging assay
T2 sequence (P09884 whole entry): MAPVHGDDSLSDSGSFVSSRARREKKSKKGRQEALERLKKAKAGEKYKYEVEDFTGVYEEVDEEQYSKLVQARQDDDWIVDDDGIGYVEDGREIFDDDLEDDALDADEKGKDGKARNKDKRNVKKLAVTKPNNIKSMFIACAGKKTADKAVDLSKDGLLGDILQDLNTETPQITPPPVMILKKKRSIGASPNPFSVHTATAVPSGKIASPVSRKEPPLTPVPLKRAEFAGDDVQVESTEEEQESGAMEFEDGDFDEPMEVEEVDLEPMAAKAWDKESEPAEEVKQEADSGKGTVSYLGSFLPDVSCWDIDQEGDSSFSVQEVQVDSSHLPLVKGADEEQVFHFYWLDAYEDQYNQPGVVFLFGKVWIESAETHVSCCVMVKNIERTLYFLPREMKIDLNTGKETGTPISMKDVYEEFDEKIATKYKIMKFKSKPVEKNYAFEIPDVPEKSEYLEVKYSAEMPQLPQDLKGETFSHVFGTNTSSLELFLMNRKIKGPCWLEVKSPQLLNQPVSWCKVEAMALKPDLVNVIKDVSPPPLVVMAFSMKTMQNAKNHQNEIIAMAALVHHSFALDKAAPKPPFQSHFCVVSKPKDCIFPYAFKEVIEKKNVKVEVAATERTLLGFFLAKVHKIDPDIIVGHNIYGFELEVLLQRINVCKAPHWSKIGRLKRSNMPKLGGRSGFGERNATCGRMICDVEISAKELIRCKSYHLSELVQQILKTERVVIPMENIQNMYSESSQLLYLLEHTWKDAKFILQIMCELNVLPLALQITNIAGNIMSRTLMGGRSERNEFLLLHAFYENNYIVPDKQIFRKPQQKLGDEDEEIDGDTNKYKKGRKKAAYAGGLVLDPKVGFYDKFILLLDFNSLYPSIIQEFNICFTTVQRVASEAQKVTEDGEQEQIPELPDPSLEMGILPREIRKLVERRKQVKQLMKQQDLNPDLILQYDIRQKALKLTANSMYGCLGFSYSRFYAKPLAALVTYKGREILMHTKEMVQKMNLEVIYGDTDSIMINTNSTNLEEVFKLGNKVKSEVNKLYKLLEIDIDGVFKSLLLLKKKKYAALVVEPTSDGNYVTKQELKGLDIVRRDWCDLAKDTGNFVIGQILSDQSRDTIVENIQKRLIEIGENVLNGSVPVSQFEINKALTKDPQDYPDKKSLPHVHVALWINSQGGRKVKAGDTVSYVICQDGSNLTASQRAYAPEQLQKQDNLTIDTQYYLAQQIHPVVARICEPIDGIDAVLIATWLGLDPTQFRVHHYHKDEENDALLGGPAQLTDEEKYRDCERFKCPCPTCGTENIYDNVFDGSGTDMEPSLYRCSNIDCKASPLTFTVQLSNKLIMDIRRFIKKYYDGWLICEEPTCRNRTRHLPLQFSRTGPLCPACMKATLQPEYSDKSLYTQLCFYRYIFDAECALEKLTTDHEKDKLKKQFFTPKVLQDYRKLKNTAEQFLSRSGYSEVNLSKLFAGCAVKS

[22] = Drug level in TERT-immortalized HMVEC treated with (2S)-2-ethylbutyl 2-((((2R,3S,4R,5R)-5-(4-aminopyrrolo[1,2-f][1,2,4]triazin-7-yl)-5-cyano-3,4-dihydroxytetrahydrofuran-2-yl)methoxy)(phenoxy)phosphorylamino)propanoate at 1 uM after 2 to 72 hrs; assay type: ADME, cell-based; conditions: human
Macrophage = assay: Drug level in human macrophages treated with (2S)-2-ethylbutyl 2-((((2R,3S,4R,5R)-5-(4-aminopyrrolo[1,2-f][1,2,4]triazin-7-yl)-5-cyano-3,4-dihydroxytetrahydrofuran-2-yl)methoxy)(phenoxy)phosphorylamino)propanoate at 1 uM after 2 to 72 hrs; assay type: ADME, cell-based
PBMC [23] = assay: Drug level in rhesus monkey PBMC treated with (S)-2-Ethylbutyl 2-(((S)-(((2R,3S,4R,5R)-5-(4-Aminopyrrolo-[2,1-f][1,2,4]triazin-7-yl)-5-cyano-3,4-dihydroxytetrahydrofuran-2-yl)methoxy)(phenoxy)phosphoryl)amino)propanoate at 10 mg/kg, iv administered as single bolus dose up to 2 hrs; assay type: ADME, organism-based, Macaca mulatta; conditions: in vivo
[24] = molecular target: T1, DNA-directed RNA polymerase, mitochondrial; assay: Inhibition of human mitochondrial RNA polymerase assessed as single nucleotide incorporation rate in presence of 5'-[32P]-R12/D18 as primer/template by PAGE based phosphorimaging assay; parameters: scale not given: the % may be the effect or the level left
[25] = Drug level in human HeLa cells treated with (2S)-2-ethylbutyl 2-((((2R,3S,4R,5R)-5-(4-aminopyrrolo[1,2-f][1,2,4]triazin-7-yl)-5-cyano-3,4-dihydroxytetrahydrofuran-2-yl)methoxy)(phenoxy)phosphorylamino)propanoate at 1 uM after 2 to 72 hrs; assay type: ADME, cell-based
DNA polymerase beta = DNA polymerase beta (Homo sapiens, UniProt P06746); assay: Inhibition of recombinant human DNA polymerase beta preincubated with enzyme followed by addition of dATP/dGTP/TTP as substrate in presence of […] by phosphorimaging assay
[26] = Inhibition of recombinant human DNA polymerase gamma preincubated with enzyme followed by addition of dATP/dGTP/TTP as substrate in presence of […] by phosphorimaging assay
[27] = Inhibition of recombinant human DNA polymerase gamma assessed as single nucleotide incorporation rate after 5 to 90 mins in presence of [32P]-D19/D36 as primer/template by PAGE based phosphorimaging assay; parameters: scale not given: the % may be the effect or the level left
[28] = Inhibition of Hepatitis C virus genotype 1b NS5B RNA-dependent-RNA polymerase preincubated for 5 mins followed by [alpha-33P]GTP addition measured after 90 mins by phosphorimaging assay; parameters: species or system Hepatitis C virus subtype 1b
[29] = Inhibition of RNA polymerase 2 in human HeLa cells preincubated for 5 mins with […] as substrate followed by addition of cell extract measured after 1 hr by SDS-PAGE method
[30] = Inhibition of Respiratory syncytial virus A2 RNA-dependent-RNA polymerase assessed as reduction in RNP transcriptional activity after 90 mins in presence of [gamma-32P]ATP by agarose gel based phosphorimaging assay; parameters: species or system Human respiratory syncytial virus A2
[31] = as §2; assay type: cell-based; conditions: MT4 cells
Huh-7 = assay: Cytotoxicity against human HuH7 cells assessed as reduction in cell viability after 3 days by calcein-AM dye based fluorescence assay; conditions: huh-7, 72 h, 72 h
[32] = as §3; assay type: cell-based, HEp-2; conditions: HEp-2 cells

T1 sequence (O00411 whole entry): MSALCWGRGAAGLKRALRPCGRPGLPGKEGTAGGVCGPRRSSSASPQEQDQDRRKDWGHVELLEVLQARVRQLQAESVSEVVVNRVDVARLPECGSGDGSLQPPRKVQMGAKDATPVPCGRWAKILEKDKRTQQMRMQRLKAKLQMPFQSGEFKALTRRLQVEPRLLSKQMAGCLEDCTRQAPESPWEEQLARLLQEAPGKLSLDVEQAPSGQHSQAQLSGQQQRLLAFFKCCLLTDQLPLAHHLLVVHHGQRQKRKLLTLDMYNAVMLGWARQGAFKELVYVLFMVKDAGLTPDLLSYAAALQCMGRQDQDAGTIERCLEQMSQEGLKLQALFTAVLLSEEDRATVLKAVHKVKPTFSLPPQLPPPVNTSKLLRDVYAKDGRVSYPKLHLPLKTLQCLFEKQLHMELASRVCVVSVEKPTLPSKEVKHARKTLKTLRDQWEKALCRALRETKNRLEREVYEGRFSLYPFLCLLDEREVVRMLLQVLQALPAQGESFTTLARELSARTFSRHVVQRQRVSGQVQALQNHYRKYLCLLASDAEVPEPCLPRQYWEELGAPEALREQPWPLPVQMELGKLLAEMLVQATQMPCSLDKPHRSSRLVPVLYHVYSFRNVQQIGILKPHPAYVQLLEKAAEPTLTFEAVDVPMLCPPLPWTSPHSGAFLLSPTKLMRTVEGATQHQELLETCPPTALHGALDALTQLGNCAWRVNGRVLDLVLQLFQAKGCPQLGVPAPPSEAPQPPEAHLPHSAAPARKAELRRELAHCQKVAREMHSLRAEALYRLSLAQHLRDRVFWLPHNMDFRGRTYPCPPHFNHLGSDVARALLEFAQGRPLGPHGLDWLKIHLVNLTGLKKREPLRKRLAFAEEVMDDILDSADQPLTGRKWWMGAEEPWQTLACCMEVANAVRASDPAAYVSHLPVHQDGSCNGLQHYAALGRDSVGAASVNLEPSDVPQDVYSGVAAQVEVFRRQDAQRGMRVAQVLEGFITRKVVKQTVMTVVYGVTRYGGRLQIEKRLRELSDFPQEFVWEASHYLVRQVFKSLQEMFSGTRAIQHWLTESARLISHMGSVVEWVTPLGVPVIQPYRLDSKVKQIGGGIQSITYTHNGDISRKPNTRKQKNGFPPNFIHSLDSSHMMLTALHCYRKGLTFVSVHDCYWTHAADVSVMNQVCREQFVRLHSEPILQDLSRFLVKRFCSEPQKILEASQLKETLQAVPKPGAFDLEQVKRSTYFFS

CCC(CC)COC(=O)[C@H](C)N[P@](=O)(OC[C@H]1O[C@@](C#N)(c2ccc3c(N)ncnn23)[C@H](O)[C@@H]1O)Oc1ccccc1
Drug metabolism (PBMC [1]): Metabolite_Detected
survival at 3 mg/kg (Ebolavirus [2]): 66%
EC50 (Ebolavirus [3]; hela): 100 nM
logD ([4]; 0.5 h): 2.1
Drug uptake [5]: Active
EC50 (Ebolavirus [6]): 86 nM
Drug uptake (Plasma [7]): Active
EC50 (Ebolavirus [8]): 53 nM
CC50 (MT4): 1700 nM
Time (PBMC [9]): 24 h
Activity (Ebolavirus [10]): <80000 mL⁻¹
Drug metabolism (Plasma [11]): Metabolite_Detected
EC50 (Human orthopneumovirus): 15 nM
Drug uptake [12]: Active
CC50 (HEp-2): 6100 nM
Drug uptake (Brain [13]): Active
Activity (Homo sapiens [14]): Non-Toxic
survival at 10 mg/kg (Ebolavirus [15]): 100%
EC50 (Hepatitis C virus): 57 nM
Drug uptake (Brain [16]): Not Active
Drug uptake [17]: Metabolite_Detected
t1/2 (Plasma [18]): 1.15 h
Activity (Homo sapiens [19]): Non-Toxic

N#C[C@@]1(c2ccc3c(N)ncnn23)O[C@H](COP(=O)(O)OP(=O)(O)OP(=O)(O)O)[C@@H](O)[C@H]1O [RDV-TP]
IC50 [20]: > 200000 nM
IC50 [21]: > 200000 nM
Drug metabolism [22]: Metabolite_Detected
Drug metabolism (Macrophage): Metabolite_Detected
Drug metabolism (PBMC [23]): Metabolite_Detected
Activity [24]: 6%
Drug metabolism [25]: Metabolite_Detected
IC50 (DNA polymerase beta): > 200000 nM
IC50 [26]: > 200000 nM
Activity [27]: 0%
IC50 [28]: 5000 nM
IC50 [29]: > 200000 nM
IC50 [30]: 1100 nM

CCC(CC)COC(=O)[C@H](C)N[P@](=O)(OC[C@H]1O[C@@](C#N)(c2ccc3c(N)ncnn23)[C@H](O)[C@@H]1O)Oc1ccccc1 (mixture of isomers)
EC50 (Ebolavirus [3]; Orthoebolavirus, Kikwit, HeLa): 170 nM
logD at 0.5 h [4]: 2.1
EC50 (Ebolavirus [6]; Orthoebolavirus, Kikwit): 100 nM
EC50 (Ebolavirus [8]): 120 nM
CC50 [31]: 2000 nM
CC50 (Huh-7): 17000 nM
EC50 (Human orthopneumovirus; human respiratory syncytial virus, A2, HEp-2, 96 h): 27 nM
CC50 [32]: 9200 nM
EC50 (Hepatitis C virus): 23 nM
t1/2 (Plasma [18]): 3.25 h
